Measurements from different studies.
Each line is one published result; the experiments were not run side by side.
Target: Serine/threonine-protein kinase 25 (STK25, Homo sapiens, UniProt O00506)

CCCOc1ccc([C@H]2[C@H](C(=O)O)[C@@H](c3ccc4c(c3)OCO4)CN2CC(=O)Nc2c(CC)cccc2CC)cc1 — remaining binding (cell-free assay; competition with immobilised ligand; 1 µM): 100%
N[C@@H]1CCN(c2nccc(-c3cnn4ncccc34)n2)C1 — remaining binding (binding; 1 µM): 100%
CN([C@@H]1CCc2c(CC(=O)O)c3cc(S(C)(=O)=O)ccc3n2C1)S(=O)(=O)c1ccc(F)cc1 — remaining binding (cell-free assay; competition with immobilised ligand; 1 µM): 100%
CN(c1nccc(-c2cnn3ncccc23)n1)C1CC1 — remaining binding (binding; 1 µM): 100%
CC(=O)C1=C(C)N(c2cccc(C(F)(F)F)c2)C(=O)N[C@@H]1c1ccc(C#N)nc1 — remaining binding (cell-free assay; competition with immobilised ligand; 1 µM): 89.9%
COc1ncc2cc3ccccc3nc2c1C#N — remaining binding (cell-free assay; competition with immobilised ligand; 5 µM): 100%
O=C(c1ccc(Nc2ncc(Cl)c(-c3ccc(Cl)s3)n2)cc1)N1CCC(N2CCCC2)CC1 — remaining binding (binding; competition with immobilised ligand; 1 µM): 22%
CN(C)C(=O)Cn1cc(-c2nc(C3(c4ccc(-c5cnc(N)nc5)cc4)CC3)no2)cn1 — remaining binding (cell-free assay; competition with immobilised ligand; 1 µM): 100%
CN(C)c1nccc(-c2cnn3ncccc23)n1 — remaining binding (binding; 1 µM): 90%
O=C(NCCCN1CCOCC1)c1ccc(Nc2nccc(-c3cc4ccccc4s3)n2)cc1 — remaining binding (binding; competition with immobilised ligand; 1 µM): 67%
Nc1ncc2c(n1)-c1c([nH]c3ccc(C#CC4CC4)cc13)CCCC2 — remaining binding (binding; competition with immobilised ligand; 1 µM): 100%
C[C@H]1CCN(c2nccc(-c3cnn4ncccc34)n2)C1 — remaining binding (binding; 1 µM): 100%
c1ccc(N2CCN(Cc3nc4ccccc4[nH]3)CC2)nc1 — remaining binding (binding; competition with immobilised ligand; 1 µM): 94%
COc1cnc(Nc2cccc(S(N)(=O)=O)c2)nc1N1CCN(c2ccccc2)C(=O)C1 — remaining binding (binding; competition with immobilised ligand; 1 µM): 100%
COc1ccnn2ncc(-c3ccnc(N(C)C)n3)c12 — remaining binding (binding; 1 µM): 100%
O=C(Nc1c[nH]nc1C(=O)NC1CCNCC1)c1cc(F)cc(F)c1 — remaining binding (binding; competition with immobilised ligand; 1 µM): 85%
c1cncc(-c2cccc(Nc3nccc(NC4CCCCC4)n3)c2)c1 — remaining binding (binding; competition with immobilised ligand; 10 µM): 100%
CCCCN(CCCC)C(=O)CN1C[C@H](c2cc(OC)c3c(c2)OCO3)[C@@H](C(=O)O)[C@@H]1CC(C)(C)CCC — remaining binding (cell-free assay; competition with immobilised ligand; 1 µM): 100%
CN(CCCC(F)(F)F)c1nccc(-c2cnn3ncccc23)n1 — remaining binding (binding; 1 µM): 100%
Cc1cnc(Nc2ccc(C(=O)N3CCC(N4CCCC4)CC3)cc2)nc1-c1cc2ccccc2s1 — remaining binding (binding; competition with immobilised ligand; 1 µM): 21%
